# T cruzi repl: blocks replication of Trypanosoma cruzi | T. cruzi beta-gal in NIH3T3, luminescence, 90 h | inhibition, % (concentration not given with the values) | 300,000 compounds, 1.4% hits;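 active means mean inhibition across valid replicates above about 55%, limit read from the data; inconclusive means mean below that limit but half or more replicates reach it; inactive means mean below it, under half of replicates reach it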;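 further: signal also drops with host cell toxicity which is not excluded here; 0% = plate median of DMSO wells and 100% = zero luminescence signal; higher percent means less beta-gal luminescence so fewer parasites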
#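 System: Mouse NIH/3T3 fibroblasts infected with β-gal-expressing T. cruzi Tulahuen C4 | Quantity: NIH/3T3 cells, 5,000 per well | Reagent: 5000 reporter trypomastigotes per well | Dosing: Compound pinned at 50 nL/well, DMSO | Schedule: 3 h host attachment, then at least 90 h co-culture | Detection: GalScreen luminescence, 60 min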
# SKKanGAS inh: inhibitors of SKKanGAS S. pyogenes growth in kanamycin (SK-promoter or general growth effect) | BacTiter-Glo, 6 h | inhibition, % at 7.5 µM | 300,000 compounds, 1.3% hits | AID 1662;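 active means mean replicate score, as percent of positive control median, at least 50; inconclusive means mean below 50 but one replicate at or above 50; inactive means mean and every replicate below 50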;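 further: strain carries kanamycin resistance gene driven by streptokinase promoter and grows in 40 µg/ml kanamycin; loss of luminescence reflects streptokinase promoter inhibition or plain growth inhibition; 0% = median of DMSO wells and 100% = positive control at its reference dose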
# Beta cell apopt: beta cell apoptosis inhibition; INS-1E cytokine-induced death, ATP luminescence, 48 h; percent of positive-control rescue, neutral wells zero; protection from apoptosis, % (concentration not given with the values); 300,000 compounds, 0.8% hits;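 active means Every replicate reaches about 75%, or at least half do and their mean reaches it too, limit read from the data; inconclusive means At least half of replicates reach the limit but their mean does not; inactive means Under half of replicates reach the limit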;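 further: 0% = cytokine-treated negative control wells and 100% = positive control rescue; higher means more ATP so stronger rescue from cytokine killing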
# CSC inhib: blocks cancer stem cells; cancer stem cell-like cells viability, luminescence; 300,000 compounds, 1.1% hits; inhibition, % at 7.5 µM; in the data active means inhibition above about 75%; inconclusive means no clear call, values can overlap the other calls; tested in HMLE shEcad cells
# Mdm2-MdmX inh: human Mdm2/MdmX binding inhibition; AID 485346; 330,000 compounds, 3% hits; O15151+Q00987; inhibition, % at 8 µM; SaOS-2 split-luciferase Mdm2/MdmX complementation, luminescence;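 active means inhibition of at least 50% at 8 µM in the primary screen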
# Target sequence (O15151 whole entry, looked up): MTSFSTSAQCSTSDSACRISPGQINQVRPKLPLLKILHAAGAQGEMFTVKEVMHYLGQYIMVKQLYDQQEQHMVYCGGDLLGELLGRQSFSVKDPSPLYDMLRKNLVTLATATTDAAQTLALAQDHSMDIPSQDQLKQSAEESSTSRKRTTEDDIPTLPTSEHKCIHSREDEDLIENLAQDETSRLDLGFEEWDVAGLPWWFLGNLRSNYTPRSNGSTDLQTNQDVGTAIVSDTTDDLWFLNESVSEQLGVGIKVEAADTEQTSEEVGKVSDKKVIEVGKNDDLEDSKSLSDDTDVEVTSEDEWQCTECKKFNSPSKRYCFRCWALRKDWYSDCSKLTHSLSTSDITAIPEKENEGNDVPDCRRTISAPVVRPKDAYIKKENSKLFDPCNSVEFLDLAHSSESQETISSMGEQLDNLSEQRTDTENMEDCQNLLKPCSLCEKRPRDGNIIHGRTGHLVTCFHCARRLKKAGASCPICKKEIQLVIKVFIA
# Target sequence (Q00987 whole entry, looked up): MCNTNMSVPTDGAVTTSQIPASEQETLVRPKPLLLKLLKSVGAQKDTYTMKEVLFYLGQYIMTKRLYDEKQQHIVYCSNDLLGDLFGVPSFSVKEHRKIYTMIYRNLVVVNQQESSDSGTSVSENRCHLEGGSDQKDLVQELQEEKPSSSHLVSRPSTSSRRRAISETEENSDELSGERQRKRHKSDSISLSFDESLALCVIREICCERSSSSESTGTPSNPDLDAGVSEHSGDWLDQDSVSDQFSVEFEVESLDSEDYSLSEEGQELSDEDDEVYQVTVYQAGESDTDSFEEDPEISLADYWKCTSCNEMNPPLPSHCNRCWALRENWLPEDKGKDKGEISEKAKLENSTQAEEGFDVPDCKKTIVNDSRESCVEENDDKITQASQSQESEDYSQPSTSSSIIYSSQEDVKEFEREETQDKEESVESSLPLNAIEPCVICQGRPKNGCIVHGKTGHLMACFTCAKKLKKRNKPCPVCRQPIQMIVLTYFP
# Lmaj promast: Leishmania major promastigote growth inhibition; Leishmania major promastigotes, resazurin fluorescence viability; inhibition, % at 10 µM; 200,000 compounds, 9% hits; AID 1063; in the data active means inhibition above about 50%;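 further: promastigotes grown with compound for 44 hours at 28 °C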
# * = called active by the depositor; ? = inconclusive; nt = not tested or not shown. A selection: hits, their analogues and other compounds. The true share with any hit is near 9.4%.
SMILES,T cruzi repl,SKKanGAS inh,Beta cell apopt,CSC inhib,Mdm2-MdmX inh,Lmaj promast
Cn1cc(CN2CCCC(C(=O)c3ccc(-c4ccccc4)c(F)c3)C2)cn1 (stereo unspecified),41.6,-0.3,-7.4,23.4,-20.1,86.8*
O=C(COC(=O)c1cc(=O)[nH]c2ccccc12)Nc1nc(-c2ccccc2)cs1,1.0,-4.0,-6.8,-8.5,2.2,-1.9
O=C(COC(=O)c1cnccn1)Nc1ncc(C(F)(F)F)cc1Cl,nt,nt,-3.5,5.4,25.4,nt
C/C(=C\C(=O)OCCCCCCCCC(=O)O)C[C@@H]1OC[C@H](C[C@@H]2O[C@H]2[C@@H](C)[C@H](C)O)[C@@H](O)[C@H]1O,-3.1,103.5*,10.3,-10.2,39.7,nt
O=C(/C=C/NNC(=O)c1ccccc1)c1ccccc1,-25.2,6.7,-4.5,-8.5,-0.5,0.7
Cc1nc2c(-c3ccccc3)c(C)nn2c(C)c1CCC(=O)NCc1ccco1,nt,nt,3.0,2.2,-11.4,-3.5
O=C(COC(=O)c1cc[n+]([O-])cc1)Nc1cccc(Br)c1,nt,nt,nt,nt,4.4,nt
CC(C)CCNC(=S)Nc1ccccn1,-25.2,-2.0,2.2,-1.3,12.1,67.7*
COCCNC(=O)/C(C#N)=C/c1ccc(-c2ccc(S(=O)(=O)N3CCOCC3)cc2)o1,-3.1,7.1,-4.2,-8.4,-6.4,78.1*
Cc1[nH]c2ccc(F)cc2c1CCN(Cc1cccnc1)C(=S)NC(C)(C)C,64.9*,-3.2,-5.6,-4.0,14.5,nt
Cc1ccc(S(=O)(=O)CC(=O)N(CCCN2CCOCC2)c2nc3c(F)cccc3s2)cc1,11.5,-3.1,-3.4,-6.3,2.3,nt
CC1(C)SC[C@H](C(=O)Nc2cccc(Cl)c2)N1C=O,7.6,4.4,-1.2,12.7,0.6,nt
CC(C)CN(C(=O)CC1CCCC1)c1c(N)n(Cc2ccccc2)c(=O)[nH]c1=O,-5.4,7.2,-1.7,nt,1.2,nt
CCN1CCN(c2ccc(S(=O)(=O)N3CCOCC3)cc2NC(=O)C(C)Oc2cccc(Cl)c2)CC1 (stereo unspecified),30.2,2.4,0.5,-10.4,17.4,nt
O=C(COC(=O)CNS(=O)(=O)c1ccc(Br)cc1Cl)NCCc1ccccc1,-9.4,-16.0,-4.3,-3.5,-22.2,nt
CC(=O)c1cccc(NS(=O)(=O)N2CCOCC2)c1,-6.5,4.3,0.3,-5.6,1.2,nt
O=C(CCN1CCN(C(=O)c2ccco2)CC1)Nc1ccc(F)cc1,-6.3,4.1,-4.8,nt,-18.2,4.5
Cc1cnc(NC(=O)c2ccc(-c3ccc([N+](=O)[O-])cc3)o2)s1,nt,nt,5.6,-11.8,32.4,nt
COc1cc(CN2CCNC(=O)C2CC(=O)N2CCCO2)cc(OC)c1 (stereo unspecified),-5.9,-0.3,nt,-7.7,18.4,-0.2
COc1ccc(S(=O)(=O)N2CCOC2CNC(=O)C(=O)NCCc2ccccc2)cc1 (stereo unspecified),-7.8,-4.5,7.0,-5.6,11.0,nt
Cc1ccc(S(=O)(=O)N2[C@@H](c3ccc(Cl)cc3)C(C(=O)O)=CC[C@H]2c2ccc(Cl)cc2)cc1,nt,nt,3.7,17.0,4.6,nt
CCOc1ccccc1CN1CCNC(=O)C1CC(=O)NCCN1CCOC1=O (stereo unspecified),-10.0,-0.4,-1.9,-7.6,-11.2,nt
CCOC(=O)C(NC(=O)c1ccc(F)cc1)(Nc1sc2c(c1C(N)=O)CCC2)C(F)(F)F (stereo unspecified),21.0,-14.0,4.2,-0.7,26.1,74.5*
CN(C)C(=O)CCC(=O)N(C)CC1CCCN(CCc2ccc(F)cc2)C1 (stereo unspecified),-8.5,-1.9,nt,0.6,8.9,nt
CCc1c(C)nc2ncnn2c1Nc1ccc(C)cc1,1.1,-5.4,-3.0,14.7,13.1,nt
SMILES,T cruzi repl,SKKanGAS inh,Beta cell apopt,CSC inhib,Mdm2-MdmX inh,Lmaj promast
CNc1nc(N/N=C/c2cc3c(cc2[N+](=O)[O-])OCO3)nc(Nc2ccccc2)n1,71.5*,-0.2,98.1*,-4.2,38.0,64.8*
CC(/C=N/n1c(C2CCCCC2)n[nH]c1=S)=C\c1ccccc1,35.2,45.8,17.4,97.7*,9.1,-5.9
CCc1nnc(NC(=O)c2cccc(C(=O)Nc3nnc(CC)s3)n2)s1,31.9,99.0*,76.2*,40.2,nt,99.4*
CC(C)=CCC12Oc3cc(O)ccc3C1(O)Oc1cc3c(c(O)c1C2=O)C=CC(C)(C)O3 (stereo unspecified),19.4,105.0*,-5.4,7.8,18.2,nt
COCc1ccc(CN2CCc3c([nH]c4ccccc34)C2C(C)(C)C)o1 (stereo unspecified),17.7,2.6,-0.9,8.9,10.3,50.4*
CCN(Cc1ccccc1)C(=O)CN1C(=O)NC(CC)(c2ccc(F)cc2)C1=O (stereo unspecified),-4.5,-5.8,nt,-17.5,1.2,nt
CCCc1ccc(-c2cc(N)n[nH]2)cc1,5.3,112.6*,-18.9,6.1,-7.0,19.0
Cc1ccc(OCC(=O)NNC(=O)C2CC(=O)N(c3ccc4c(c3)OCCO4)C2)cc1 (stereo unspecified),0.2,-0.4,-5.3,-3.8,18.3,nt
CCOC(=O)/C=C1\NC2(CCCCC2)Cc2cc(OC)c(OC)cc21,59.8*,-6.0,-8.3,-11.8,14.1,2.9
Cc1nn(CC(O)CN2c3ccccc3Sc3ccccc32)c(C)c1Br (stereo unspecified),nt,100.1*,-3.2,31.1,33.4,64.4*
CC(C)OC(=O)N(C)c1ccc(C(O)(C(F)(F)F)C(F)(F)F)cc1,15.1,8.1,nt,nt,14.5,99.9*
COc1ccc2nc(Sc3c([N+](=O)[O-])nc(C)n3Cc3ccccc3)[nH]c2c1,10.9,-6.9,-11.0,2.9,48.9,86.9*
CN(CC(=O)Nc1ccccc1Oc1ccccc1)Cc1ccccc1F,14.0,3.4,-6.9,91.4*,8.0,9.6
Cc1ccc(Cl)cc1NC(=O)c1ccc(Cn2cc(Cl)cn2)cc1,-1.6,3.4,3.2,100.2*,24.7,10.6
COc1ccc(-c2noc(=O)n2CC(=O)N2CCC(Cc3ccccc3)CC2)cc1,4.5,-4.7,9.5,-8.7,-12.5,95.9*
CN1CCN(c2nc(Nc3cccc(C(F)(F)F)c3)nc(N3CCOCC3)n2)CC1,57.6*,-0.9,9.0,23.2,29.7,16.2
COc1cccc(Oc2cn[nH]c2-c2ccc(OCC(=O)NN)cc2O)c1,-7.8,12.7,0.2,-5.0,-0.8,nt
COc1ccc(/C=C/c2ccc3cccc(O)c3n2)cc1Br,44.2,93.3*,22.0,31.2,4.0,nt
CCCC(=O)Nc1ccccc1Sc1ncnc2scc(-c3ccccc3)c12,9.0,-1.7,-12.8,-6.3,20.3,54.8*
COc1ccc(-c2nc3ccccn3c2CN2CCN(c3ccccc3F)CC2)cc1,52.3,7.0,-4.7,42.7,-5.0,85.2*
OC(C#CCN1CCCCC1)c1ccccc1 (stereo unspecified),-20.7,2.2,-9.5,-7.2,5.4,-9.7
Cc1nc([N+](=O)[O-])c(Sc2nc3ccccc3[nH]2)n1Cc1ccccc1,28.8,5.7,0.1,-0.1,5.2,98.6*

# High-throughput results: PubChem, several laboratories
